Experimental findings from ChEMBL document CHEMBL1138346, “BINOL-amino acid conjugates as triggerable carriers of DNA-targeted potent photocytotoxic agents” (J Med Chem, 2007) are described below.

Calls of active or inactive are those of the source. No cut-off for these calls is given here.

A short description of series [1]: Partition coefficient, log P of the compound. The format is physicochemical. To be noted: octanol/water. The method, boiled down: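 Calculated log P of neutral form by Crippen fragmentation method.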
Series [2] deals with Escherichia coli. Description: Induction of pBR322 cross-linking in absence of irradiation by alkaline agarose gel assay.
Series [3] in a line: Induction of pBR322 cross-linking after irradiation by alkaline agarose gel assay. The note with it: Escherichia coli. The method, boiled down: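 pBR322 (0.5 µg/sample) with compound 0.62–80 µM (DMSO stock diluted in water), 50 mM phosphate pH 7.5, irradiated on ice 20 min at 360 nm, 120 W. Run on 1% alkaline agarose (50 mM NaOH, 1 mM EDTA), 12 V, 15–16 h, ethidium bromide stain. Value is lowest concentration giving interstrand cross-link band.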

Series [4] relates to Escherichia coli. As to the kind of experiment: Induction of pBR322 cross-linking after irradiation at 20 mM at pH 5.5 by alkaline agarose gel assay.
In series [5] the test system is LoVo. As to the kind of experiment: Photocytotoxicity against UV irradiated human LoVo cells after 24 hrs by MTT assay. The format is functional, cell-based. The method, boiled down:
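LoVo cells in DMEM/F-12 1:1 with 10% FBS, plated at 1.75 × 10^4 cells/well overnight. Exposed 24 h to 12 nM–200 µM compound (DMSO, 1% final), washed, fresh medium, irradiated 30 min at 360 nm, then 24 h at 37 °C. MTT absorbance at 540 nm, survival relative to solvent controls; EC50 from mean of three experiments in triplicate.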
For orientation: Formazan colour is commonly taken as a measure of viable cells.

The subject of series [6] is LoVo. Description: Cytotoxicity against human LoVo cells after 24 hrs by MTT assay. The format is functional. A digest of the protocol: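 Dark cytotoxicity (CC50), LoVo human colorectal adenocarcinoma in DMEM/F-12 1:1 with 10% FBS, 37 °C, 5% CO2. 1.75 × 10^4 cells/well plated overnight; compound 12 nM–200 µM in DMSO (1% final) for 24 h, then washed and fresh medium, kept in dark 24 h more at 37 °C. MTT read at 540 nm; mean of three experiments in triplicate.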

Series [7] has as its system LoVo. As to the kind of experiment: Selectivity index, ratio of CC50 for LoVo cells to EC50 for UV irradiated LoVo cells. The format is functional, Homo sapiens. A digest of the protocol:
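Ratio CC50/EC50 in LoVo cells; both from MTT after 24 h compound exposure (12 nM–200 µM, 1% DMSO), then 24 h more either in the dark or after 30 min irradiation at 360 nm. Mean of three triplicate experiments.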

[8] abbreviates: Homo sapiens, LoVo, light or radiation study, 24 h.

By logP is commonly meant a log measure of how a compound divides between an organic and an aqueous phase. The low end stands for a more hydrophilic compound, the high end for a more lipophilic compound. In turn, `O=C(O)[C@@H]1CCCN1Cc1cc2ccccc2c(-c2c(O)c(CN3CCC[C@H]3C(=O)O)cc3ccccc23)c1O` (stereo in doubt; (S,S,S)-6) [listing 1 of 2 here] gave a logP in series [1] of 4.28.

Consider `O=C(O)[C@@H]1CCCN1Cc1cc2ccccc2c(-c2c(O)c(CN3CCC[C@H]3C(=O)O)cc3ccccc23)c1O` (stereo in doubt; (S,S,S)-6) [listing 2 of 2 here], for which the outcome in the series on Escherichia coli [2] was inactive. The same compound showed a Minimum concentration for DNA interstrand cross-linking in series [3] of 2.5 µM. Also, in the series with Escherichia coli [4], the outcome was Active.

As for `COC(=O)[C@@H]1CCCN1Cc1cc2ccccc2c(-c2c(O)c(CN3CCC[C@H]3C(=O)OC)cc3ccccc23)c1O` (stereo in doubt; (S,S,S)-5) [listing 1 of 2 here], in the series on Escherichia coli [2], the outcome was inactive. Also, the Minimum concentration for DNA interstrand cross-linking in series [3] was 20 µM.

As a reminder, the EC50 is the concentration needed to bring the measured effect to its halfway point. As usually defined, the CC50 is the concentration at which the toxic effect on the cells reaches its halfway point. Consider `NCCCC[C@H](NCc1cc2ccccc2c(-c2c(O)c(CN[C@@H](CCCCN)C(=O)O)cc3ccccc23)c1O)C(=O)O`, for which, in the series with Escherichia coli [2], the result was inactive. The compound further gave an EC50 in the series with LoVo [5] (setting [8]) of over 200 µM. The compound further showed a Minimum concentration for DNA interstrand cross-linking in series [3] of 20 µM. Further, the CC50 with LoVo [6] was over 200 µM. The result in the series on Escherichia coli [4] was Active. For the same compound, the logP in series [1] was 3.34.

For the compound `O=C(O)[C@@H]1CCCN1Cc1cc2ccccc2c(-c2c(O)c(CN3CCC[C@H]3C(=O)O)cc3ccccc23)c1O` (stereo in doubt; (R,S,S)-6) [listing 1 of 2 here], in the series on LoVo [5] (setting [8]), the concentration for a half-maximal effect (EC50) was over 200 µM. In the series with LoVo [6], this compound had a cytotoxic concentration (CC50) of over 200 µM.

Regarding `COC(=O)[C@H](C)NCc1cc2ccccc2c(-c2c(O)c(CN[C@@H](C)C(=O)OC)cc3ccccc23)c1O`, the result in the series on Escherichia coli [2] was inactive. This compound also displayed an EC50 in the series on LoVo [5] (setting [8]) of 4 µM. In series [3], this compound had a Minimum concentration for DNA interstrand cross-linking of over 40 µM. Besides, the half-maximal cytotoxic concentration (CC50) in the series with LoVo [6] was 1.5 µM. The “Ratio CC50/EC50” value with LoVo [7] amounted to 0.4. In series [1], this compound came in with a logP of 4.38.

On to `COC(=O)[C@@H](NCc1cc2ccccc2c(-c2c(O)c(CN[C@H](C(=O)OC)C(C)C)cc3ccccc23)c1O)C(C)C`, for which the outcome in the series with Escherichia coli [2] was inactive. In the series with LoVo [5] (setting [8]), this compound displayed an EC50 of 0.13 µM. Moreover, in series [3], the Minimum concentration for DNA interstrand cross-linking stood at 5 µM. Moreover, the CC50 in the series with LoVo [6] turned out to be 14 µM. In addition, the “Ratio CC50/EC50” value in the series with LoVo [7] is on record as 108. In series [1], this compound gave a logP of 6.15.

For `C[N+](C)(C)Cc1cc2ccccc2c(-c2c(O)c(C[N+](C)(C)C)cc3ccccc23)c1O`, the result in the series with Escherichia coli [2] was inactive. In the series on LoVo [5] (setting [8]), this compound displayed an EC50 of over 200 µM. The same compound registered a Minimum concentration for DNA interstrand cross-linking in series [3] of 1.25 µM. Further, in the series on LoVo [6], the CC50 was over 200 µM.

Regarding `COC(=O)[C@@H]1CCCN1Cc1cc2ccccc2c(-c2c(O)c(CN3CCC[C@H]3C(=O)OC)cc3ccccc23)c1O` (stereo in doubt; (R,S,S)-5) [listing 1 of 2 here], the concentration giving a half-maximal response (EC50) in the series on LoVo [5] (setting [8]) came out at 0.23 µM. The compound further showed a CC50 in the series with LoVo [6] of over 200 µM. In addition, the “Ratio CC50/EC50” value with LoVo [7] was over 860.

With `COC(=O)[C@@H]1CCCN1Cc1cc2ccccc2c(-c2c(O)c(CN3CCC[C@H]3C(=O)OC)cc3ccccc23)c1O` (stereo in doubt; (S,S,S)-5) [listing 2 of 2 here], the EC50 with LoVo [5] (lovo) was 0.22 µM. Also, the “Ratio CC50/EC50” value in the series on LoVo [7] was over 900. The logP in series [1] was determined as 4.81.

Take `COC(=O)[C@@H]1CCCN1Cc1cc2ccccc2c(-c2c(O)c(CN3CCC[C@H]3C(=O)OC)cc3ccccc23)c1O` (stereo in doubt; (R,S,S)-5) [listing 2 of 2 here]: the result in the series on Escherichia coli [2] was inactive. In series [3], this compound yielded a Minimum concentration for DNA interstrand cross-linking of 20 µM.

Regarding `O=C(O)[C@@H]1CCCN1Cc1cc2ccccc2c(-c2c(O)c(CN3CCC[C@H]3C(=O)O)cc3ccccc23)c1O` (stereo in doubt; (R,S,S)-6) [listing 2 of 2 here], the result in the series on Escherichia coli [2] was inactive. In addition, the Minimum concentration for DNA interstrand cross-linking in series [3] came out at 2.5 µM. Further, the result with Escherichia coli [4] was Active.

For the compound `Cc1cc2cc3c(C)cc(=O)oc3c(C)c2o1` [TRIOXSALEN], the result in the series on Escherichia coli [2] was inactive. In the series on LoVo [5] (setting [8]), this compound gave a half-maximal effective concentration (EC50) of 0.94 µM. The same compound returned a Minimum concentration for DNA interstrand cross-linking in series [3] of under 0.5 µM. Moreover, the half-maximal cytotoxic concentration (CC50) in the series with LoVo [6] was over 200 µM. The “Ratio CC50/EC50” value in the series on LoVo [7] was over 210. Also, in series [1], the lipophilicity (logP) turned out to be 2.44.
